# Measured values as given in ChEMBL document CHEMBL4020840, “Synthesis and Biological Evaluation of Selenium-Containing 4-Anilinoquinazoline Derivatives as Novel Antimitotic Agents” (J Med Chem, 2018).
# Key:
# A549 [1] = assay: Induction of apoptosis in human A549 cells assessed as live cells at 2 nM after 24 hrs by Annexin V-FITC/propidium iodide staining based flow cytometry (reference value: 98.84%); type: functional
# [2] = Selectivity index, ratio of IC50 for human LO2 cells to IC50 for human A549 cells; type: functional
# Procedure, shortened: (§1)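 MTT assay in normal cells and A549: seeding at 5 × 10³ cells/well for 24 h, 48 h compound exposure, then 5 mg/mL MTT for 4 h, DMSO solubilisation and absorbance at 570 nm. IC50 values came from dose–response curves of at least three independent experiments. Selectivity ratio = IC50 in normal cells / IC50 in A549.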
# [3] = Selectivity index, ratio of IC50 for HLF to IC50 for human A549 cells; procedure, shortened: as §1
# A549 [4] = assay: Growth inhibition of human A549 cells after 48 hrs by MTT assay; type: functional, cell-based; details: A549, 48 h
# HCT-116 = assay: Growth inhibition of human HCT116 cells after 48 hrs by MTT assay; type: functional, cell-based; details: HCT-116, 48 h
# Procedure, shortened: (§2)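 MTT assay: log-phase cells plated at 5 × 10³/well for 24 h, then exposed to a range of test concentrations for 48 h. MTT (5 mg/mL) added for 4 h, formazan dissolved in DMSO, absorbance read at 570 nm. IC50 is the concentration giving 50% growth inhibition, from dose-response curves; at least three independent experiments, mean ± SE.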
# HepG2 = assay: Growth inhibition of human HepG2 cells after 48 hrs by MTT assay; type: functional, cell-based; details: HepG2, 48 h; procedure, shortened: as §2
# MDA-MB-231 = assay: Growth inhibition of human MDA-MB-231 cells after 48 hrs by MTT assay; type: functional, cell-based; details: MDA-MB-231, 48 h; procedure, shortened: as §2
# LoVo = assay: Growth inhibition of human LoVo cells after 48 hrs by MTT assay; type: functional, cell-based; procedure, shortened: as §2
# RKO = assay: Growth inhibition of human RKO cells after 48 hrs by MTT assay; type: functional, cell-based; procedure, shortened: as §2
# MCF7 = assay: Antiproliferative activity against human MCF7 cells after 48 hrs by MTT assay; type: functional, cell-based; details: MCF7, 48 h; procedure, shortened: as §2
# HeLa = assay: Antiproliferative activity against human HeLa cells after 48 hrs by MTT assay; type: functional, cell-based; procedure, shortened: as §2
# MGC-803 = assay: Antiproliferative activity against human MGC803 cells after 48 hrs by MTT assay; type: functional, cell-based; details: MGC-803, 48 h; procedure, shortened: as §2
# A549/CDDP = assay: Growth inhibition of human A549/CDDP cells after 48 hrs by MTT assay; type: functional, cell-based; procedure, shortened: as §2
# [5] = Growth inhibition of human HepG2/DOX cells after 48 hrs by MTT assay; type: functional, cell-based; procedure, shortened: as §2
# [6] = Resistance factor, ratio of IC50 for human A549/CDDP cells to IC50 for human A549 cells; type: functional
# Procedure, shortened: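 MTT assay: log-phase cells were seeded at 5 × 10³/well for 24 h, then exposed to a concentration series for 48 h. MTT (5 mg/mL) was added for 4 h, formazan was dissolved in DMSO, and A570 was read. IC50 values came from dose–response curves of at least three independent experiments. Resistance factor = IC50 in the resistant line / IC50 in the parental sensitive line.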
# [7] = Inhibition of porcine brain tubulin polymerization measured every 60 secs for 90 mins by DAPI staining based fluorescence assay; design: species or system Sus scrofa
# Procedure, shortened: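 Purified tubulin was tested in a kit assay. Final buffer: 80 mM PIPES sesquisodium (pH 6.9), 2.0 mM MgCl₂, 0.5 mM EGTA, 1 mM GTP, 10.2% glycerol. Compound (0.1–10 μM) was prewarmed at 37 °C for 1 min before tubulin was added. DAPI reporter fluorescence (ex 340 / em 410 nm) was read every 60 s for 90 min. Area under the curve gave percent inhibition versus control and the IC50.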
# [8] = Antiproliferative activity against HLF after 48 hrs by MTT assay; type: cell-based; details: Homo sapiens; procedure, shortened: as §2
# A549 [9] = assay: Cell cycle arrest in human A549 cells assessed as accumulation at G2/M phase at 4 nM up to 24 hrs by propidium iodide staining based flow cytometry (reference value: 10.13%); type: functional
# Procedure, shortened: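 A549 seeded in six-well plates at 3 × 10⁵ cells/well and treated for 12 or 24 h; vehicle 0.01% DMSO. Cells fixed overnight in ice-cold 70% ethanol, treated with RNase A at 37 °C for 30 min, then stained with PI at 4 °C for 30 min. About 10 000 events acquired by flow cytometry at 488 nm; three experiments.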
# A549 [10] = assay: Induction of apoptosis in human A549 cells assessed as early apoptotic cells at 2 nM after 24 hrs by Annexin V-FITC/propidium iodide staining based flow cytometry (reference value: 0.98%); type: functional
# A549 [11] = assay: Induction of apoptosis in human A549 cells assessed as late apoptotic cells at 2 nM after 24 hrs by Annexin V-FITC/propidium iodide staining based flow cytometry (reference value: 0.08%); type: functional
# A549 [12] = assay: Induction of apoptosis in human A549 cells assessed as necrotic cells at 2 nM after 24 hrs by Annexin V-FITC/propidium iodide staining based flow cytometry (reference value: 0.10%); type: functional
# A549 [13] = assay: Induction of apoptosis in human A549 cells assessed as live cells at 4 nM after 24 hrs by Annexin V-FITC/propidium iodide staining based flow cytometry (reference value: 98.84%); type: functional
# A549 [14] = assay: Induction of apoptosis in human A549 cells assessed as early apoptotic cells at 4 nM after 24 hrs by Annexin V-FITC/propidium iodide staining based flow cytometry (reference value: 0.98%); type: functional
# A549 [15] = assay: Induction of apoptosis in human A549 cells assessed as late apoptotic cells at 4 nM after 24 hrs by Annexin V-FITC/propidium iodide staining based flow cytometry (reference value: 0.08%); type: functional
# A549 [16] = assay: Induction of apoptosis in human A549 cells assessed as necrotic cells at 4 nM after 24 hrs by Annexin V-FITC/propidium iodide staining based flow cytometry (reference value: 0.10%); type: functional
# A549 [17] = assay: Induction of apoptosis in human A549 cells assessed as live cells at 2 nM after 48 hrs by Annexin V-FITC/propidium iodide staining based flow cytometry (reference value: 98.49%); type: functional
# A549 [18] = assay: Induction of apoptosis in human A549 cells assessed as early apoptotic cells at 2 nM after 48 hrs by Annexin V-FITC/propidium iodide staining based flow cytometry (reference value: 1.48%); type: functional
# A549 [19] = assay: Induction of apoptosis in human A549 cells assessed as late apoptotic cells at 2 nM after 48 hrs by Annexin V-FITC/propidium iodide staining based flow cytometry (reference value: 0.03%); type: functional
# A549 [20] = assay: Induction of apoptosis in human A549 cells assessed as necrotic cells at 2 nM after 48 hrs by Annexin V-FITC/propidium iodide staining based flow cytometry relative to control; type: functional
# A549 [21] = assay: Induction of apoptosis in human A549 cells assessed as live cells at 4 nM after 48 hrs by Annexin V-FITC/propidium iodide staining based flow cytometry (reference value: 98.49%); type: functional
# A549 [22] = assay: Induction of apoptosis in human A549 cells assessed as early apoptotic cells at 4 nM after 48 hrs by Annexin V-FITC/propidium iodide staining based flow cytometry (reference value: 1.48%); type: functional
# A549 [23] = assay: Induction of apoptosis in human A549 cells assessed as late apoptotic cells at 4 nM after 48 hrs by Annexin V-FITC/propidium iodide staining based flow cytometry (reference value: 0.03%); type: functional
# A549 [24] = assay: Induction of apoptosis in human A549 cells assessed as necrotic cells at 4 nM after 48 hrs by Annexin V-FITC/propidium iodide staining based flow cytometry relative to control; type: functional
# L02 = assay: Antiproliferative activity against human LO2 cells after 48 hrs by MTT assay; type: cell-based; details: L02, 48 h; procedure, shortened: as §2
# BJ = assay: Antiproliferative activity against human BJ cells after 48 hrs by MTT assay; type: cell-based; procedure, shortened: as §2
# [25] = Selectivity index, ratio of IC50 for human BJ cells to IC50 for human A549 cells; type: functional; procedure, shortened: as §1
structure (smiles),measurement,setting,value
Cc1nc(N(C)c2ccc([Se]C#N)cc2)c2ccccc2n1,Activity,A549 [1],82.96%
same,Ratio IC50,[2],4.1
same,Ratio IC50,[3],4.6
same,IC50,A549 [4],11 nM
same,IC50,HCT-116,15 nM
same,IC50,HepG2,9 nM
same,IC50,MDA-MB-231,20 nM
same,IC50,LoVo,32 nM
same,IC50,RKO,9 nM
same,IC50,MCF7,19 nM
same,IC50,HeLa,9 nM
same,IC50,MGC-803,12 nM
same,IC50,A549/CDDP,32 nM
same,IC50,[5],29 nM
same,Ratio IC50,[6],3.56
same,IC50,[7],3120 nM
same,IC50,[8],41 nM
same,Activity,A549 [9],69.69%
same,Activity,A549 [10],13.55%
same,Activity,A549 [11],2.38%
same,Activity,A549 [12],1.11%
same,Activity,A549 [13],64.96%
same,Activity,A549 [14],27.46%
same,Activity,A549 [15],5.58%
same,Activity,A549 [16],1.77%
same,Activity,A549 [17],74.73%
same,Activity,A549 [18],17.56%
same,Activity,A549 [19],5.78%
same,Activity,A549 [20],1.94%
same,Activity,A549 [21],40.54%
same,Activity,A549 [22],21.45%
same,Activity,A549 [23],29.41%
same,Activity,A549 [24],7.59%
same,IC50,L02,37 nM
same,IC50,BJ,33 nM
same,Ratio IC50,[25],3.7
